Assay outcomes (PubChem BioAssay)
Rpn11 inh: blocks the human proteasome subunit Rpn11; O00487; human 26S proteasome, Ub4-pepOG fluorescence polarization; 20S core pre-blocked with epoxomicin; inhibition, % at 20 µM; 360,000 compounds, 0.59% hits;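 active = inhibition at 20 µM, scaled to each plate's controls, above about 33%, limit read from the data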
TPT1 inh: inhibitors of Candida albicans tRNA 2'-phosphotransferase TPT1 | recombinant caTPT1, FP RNA substrate dephosphorylation | inhibition, % at 5 µM | 300,000 compounds, 0.81% hits | AID 1962;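 active = inhibition above the mean of all tested compounds plus 3 SD, set per screening campaign, cut at about 24% in these data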
Rin1-Abl PPI inh: inhibitors of human Rin1-Abl protein interaction | P00519+Q13671 | TR-FRET Rin1/Abl binding, biochemical | inhibition, % at 7.35 µM | 360,000 compounds, 0.4% hits | AID 588664; in the data active = inhibition above about 5%, passing the limit was not always enough
Target sequence (P00519 whole entry, looked up): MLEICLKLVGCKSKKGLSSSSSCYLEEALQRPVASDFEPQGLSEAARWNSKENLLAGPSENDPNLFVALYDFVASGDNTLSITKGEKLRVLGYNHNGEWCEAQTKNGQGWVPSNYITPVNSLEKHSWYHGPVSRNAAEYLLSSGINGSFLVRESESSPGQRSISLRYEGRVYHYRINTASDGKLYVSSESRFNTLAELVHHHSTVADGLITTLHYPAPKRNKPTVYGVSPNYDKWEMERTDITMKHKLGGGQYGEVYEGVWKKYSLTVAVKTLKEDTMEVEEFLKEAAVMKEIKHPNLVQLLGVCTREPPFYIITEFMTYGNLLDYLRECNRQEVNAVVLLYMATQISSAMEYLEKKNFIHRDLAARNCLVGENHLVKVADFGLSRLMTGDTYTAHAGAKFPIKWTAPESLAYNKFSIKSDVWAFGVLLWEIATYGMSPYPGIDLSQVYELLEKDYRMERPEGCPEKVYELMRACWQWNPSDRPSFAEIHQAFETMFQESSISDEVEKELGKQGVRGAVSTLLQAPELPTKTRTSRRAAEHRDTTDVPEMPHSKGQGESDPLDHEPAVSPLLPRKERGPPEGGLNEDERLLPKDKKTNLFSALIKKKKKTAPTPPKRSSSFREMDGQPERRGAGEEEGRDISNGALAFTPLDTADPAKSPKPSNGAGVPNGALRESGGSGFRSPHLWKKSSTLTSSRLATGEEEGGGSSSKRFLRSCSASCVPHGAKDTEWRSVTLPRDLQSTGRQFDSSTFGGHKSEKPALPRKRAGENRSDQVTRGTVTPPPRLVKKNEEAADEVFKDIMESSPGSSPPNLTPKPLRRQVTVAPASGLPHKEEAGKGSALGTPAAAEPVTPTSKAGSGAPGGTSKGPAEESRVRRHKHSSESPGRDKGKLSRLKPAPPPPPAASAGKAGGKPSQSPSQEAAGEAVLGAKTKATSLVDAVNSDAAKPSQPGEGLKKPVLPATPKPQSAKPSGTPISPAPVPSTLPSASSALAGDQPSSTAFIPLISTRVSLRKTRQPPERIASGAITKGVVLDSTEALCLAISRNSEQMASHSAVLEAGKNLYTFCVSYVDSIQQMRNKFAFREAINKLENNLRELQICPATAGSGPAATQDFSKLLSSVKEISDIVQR
Target sequence (Q13671 whole entry, looked up): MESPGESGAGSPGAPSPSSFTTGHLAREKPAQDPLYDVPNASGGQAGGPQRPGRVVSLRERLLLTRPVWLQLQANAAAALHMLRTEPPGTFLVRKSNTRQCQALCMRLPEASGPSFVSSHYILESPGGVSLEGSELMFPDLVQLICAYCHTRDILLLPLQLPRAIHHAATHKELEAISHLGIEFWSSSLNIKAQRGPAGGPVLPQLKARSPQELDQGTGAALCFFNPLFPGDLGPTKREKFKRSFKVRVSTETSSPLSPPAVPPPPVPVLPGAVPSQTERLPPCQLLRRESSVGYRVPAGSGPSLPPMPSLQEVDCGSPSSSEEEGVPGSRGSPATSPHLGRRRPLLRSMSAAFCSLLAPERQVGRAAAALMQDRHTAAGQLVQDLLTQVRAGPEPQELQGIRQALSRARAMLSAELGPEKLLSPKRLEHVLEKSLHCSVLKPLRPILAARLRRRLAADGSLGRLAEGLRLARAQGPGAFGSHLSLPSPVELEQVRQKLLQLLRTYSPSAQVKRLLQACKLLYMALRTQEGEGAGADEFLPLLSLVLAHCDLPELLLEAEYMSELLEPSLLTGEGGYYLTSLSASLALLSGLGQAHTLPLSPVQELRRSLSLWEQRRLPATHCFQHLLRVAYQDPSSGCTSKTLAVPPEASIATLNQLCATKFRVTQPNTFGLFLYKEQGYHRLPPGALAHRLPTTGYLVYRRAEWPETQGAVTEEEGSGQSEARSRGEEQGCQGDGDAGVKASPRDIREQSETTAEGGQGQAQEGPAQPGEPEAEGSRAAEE
Neddyl block: blocks human cullin neddylation; TR-FRET cullin neddylation, biochemical; inhibition, % at 25 µM; 360,000 compounds, 0.58% hits; AID 651699; in the data active = inhibition above about 36%
CSN deneddyl inh: inhibitors of human CSN-mediated cullin deneddylation; Purified CSN, SCF-Nedd8-OG deneddylation, fluorescence polarization; 360,000 compounds, 0.38% hits; inhibition, % at 12.5 µM; Q92905;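 active = pattern-corrected inhibition above about 35%, with an unprinted fluorescence ratio check between 0.5 and 1.5, limit read from the data, passing the limit was not always enough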
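test system = HEK293T-derived human Csn5 enzyme | amount = 0.24 nM Csn5 enzyme, final concentration | medium = Tris/NaCl/DTT buffer, pH 7.5 | schedule = 90 min reaction at room temperature | signal = FP | evaluation = inhibition of Csn5 cleavage, % | compound dosing = single dose of 12.5 µM compound with 0.25% DMSO | probe or stimulus = 10 nM SCFSkp2-Nedd8OG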
HNF4A DNA FP: change in binding of human HNF4 alpha to DNA | P41235 | HNF4a-FITC DNA binding, fluorescence polarization, 1 h | activity change, % at 10 µM | 360,000 compounds, 0.3% hits | AID 1224865; in the data active = activity change above about 30%, passing the limit was not always enough
CSN5 deneddyl: Csn5 (human) deneddylation inhibition, single-concentration validation; 540 compounds, 62% hits; shares compounds with CSN deneddyl inh; inhibition, % at 16.6 µM; Csn5 deneddylation of SCF-Nedd8OG, fluorescence polarization, 90 min; AID 720654; in the data active = inhibition above about 50%
MMP-2 counter: blocks human MMP-2 in a CSN deneddylation counter-screen; shares compounds with CSN deneddyl inh; recombinant MMP-2, FRET substrate fluorescence, 60 min; inhibition, % at 16.6 µM; 540 compounds, 33% hits; AID 720655;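 active = corrected plate-normalized z-score of 5 or more, or -5 or less, or inhibition of 15% or more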
Thrombin cntr: blocks bovine thrombin in a CSN deneddylation counter-screen; shares compounds with CSN deneddyl inh; bovine thrombin cleavage of Ub4-pepOG, fluorescence polarization; inhibition, % at 16.6 µM; 540 compounds, 49% hits;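 active = inhibition at or above a set limit, with a fluorescence interference ratio between 0.5 and a set maximum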
HNF4a DNA conf: change in binding of human HNF4 alpha to DNA, retest; shares compounds with HNF4A DNA FP; HNF4A-FITC DNA binding, fluorescence polarization, 1 h; activity change, % at 12.5 µM; 210 compounds, 99% hits; AID 1224897; call rule not given here
Each line names hits and unclear results; the compound was inactive in the other large screens (follow-up assays come after a bar, where shown). Sampled rows, rich in hits. Any-hit rate of the full collection: about 2.4%.

COc1ccc(-c2nn(C)c3sc(C(=O)NCCN(C)C)cc23)cc1OC	none
COCCN(C)Cc1nc(C(c2ccccc2)c2ccccc2)no1	none
CCOC(=O)C1=C(C)Nc2sc(C(=O)c3ccc(OC)cc3)c(N)c2C1c1ccc(C(=O)OC)cc1 (stereo not drawn)	none
Cc1ccc(C2=NOC(=O)/C2=C\C=C\c2ccccc2)cc1	CSN deneddyl inh 35 (no result: TPT1 inh) | CSN5 deneddyl 103 | MMP-2 counter inactive | Thrombin cntr inactive
O=C1CCCC2=C1C(c1ccco1)Nc1ccc3ccccc3c12 (stereo not drawn)	Neddyl block 54, CSN deneddyl inh 40 | MMP-2 counter 17 | Thrombin cntr inactive
CCOC1=C/C(=C/c2c(N)n3nc(-c4ccccc4)sc3nc2=O)C=CC1=O	CSN deneddyl inh 41 (not shown: Rpn11 inh, TPT1 inh) | CSN5 deneddyl inactive | MMP-2 counter inactive | Thrombin cntr 64
C/C(=N\NC(=O)C1(C)CC1(Br)Br)c1cccc(NC(=O)c2ccc(C)o2)c1 (stereo not drawn)	none
CC(C)=CCC[C@](C)(O[C@@H]1O[C@H](CO[C@@H]2OC[C@@H](O)[C@H](O)[C@H]2O)[C@@H](O)[C@H](O)[C@H]1O)C1CC[C@]2(C)C1[C@H](O)CC1[C@@]3(C)CC[C@H](O[C@@H]4O[C@H](CO)[C@@H](O)[C@H](O)[C@H]4O)C(C)(C)C3CC[C@]12C (stereo partly drawn)	none (no result: TPT1 inh)
Cc1ccc(S(=O)(=O)/N=C2/NC(=O)/C(=C\c3cc(Br)cc(Br)c3O)S2)cc1	CSN deneddyl inh 147, HNF4A DNA FP 80 (not shown: Rpn11 inh, TPT1 inh) | CSN5 deneddyl inactive | MMP-2 counter -80 | Thrombin cntr inactive
CCS(=O)(=O)Nc1cccc(C2=NN(S(=O)(=O)CC)C(c3cccs3)C2)c1 (stereo not drawn)	none
c1ccc(CN2CCC3CC2c2cc(N4CCOCC4)ccc23)cc1 (stereo not drawn)	none (no result: TPT1 inh)
CCOC(=O)c1cc([N+](=O)[O-])c([N+](=O)[O-])cc1NC(C)=O	none
O=C1CNC(c2ccccc2)C(c2ccccc2)N1 (stereo not drawn)	none (no result: TPT1 inh)
Nc1ccc2c(O)cc(S(=O)(=O)O)cc2c1	CSN deneddyl inh 36 (no result: TPT1 inh) | CSN5 deneddyl 94 | MMP-2 counter 16 | Thrombin cntr inactive
O=C(CNC(=O)c1ccc(Br)o1)Nc1cccc(S(=O)(=O)N2CCCC2)c1	none
COc1ccc(-c2ccc(SCC(=O)NCc3ccco3)nn2)cc1	none
COC1=C/C(=C/c2c(N)n3nc(-c4ccc(C)cc4)sc3nc2=O)C=CC1=O	CSN deneddyl inh 78, HNF4A DNA FP 60 (not shown: Rpn11 inh, TPT1 inh) | MMP-2 counter inactive | Thrombin cntr 76
COc1ccc(N=C2NC(=O)/C(=C\C=C\c3ccco3)S2)cc1	CSN deneddyl inh 46 (no result: TPT1 inh) | CSN5 deneddyl 84 | MMP-2 counter inactive | Thrombin cntr inactive
CN(C)c1ccc(/C=N/O)cc1	none
Cc1cccc(N=C2NC(=O)/C(=C/C=C/c3ccco3)S2)c1	CSN deneddyl inh 53 | CSN5 deneddyl 88 | MMP-2 counter inactive | Thrombin cntr inactive
CC(C)CC(=NNC(=O)c1ccncc1)c1cc(Cl)ccc1O	CSN deneddyl inh 63 (not shown: Rpn11 inh, TPT1 inh, Neddyl block) | CSN5 deneddyl 71 | MMP-2 counter -51 | Thrombin cntr 46
Cc1ccc(S(=O)(=O)N2C[C@H]3[C@H]4C(=O)N(c5ccccc5)C(=O)[C@H]4CC(=O)[C@H]3[C@@H]2c2ccc(Cl)cc2)cc1	none (no result: TPT1 inh)
Cc1ccc2nc(COC(=O)c3cnccn3)cc(=O)n2c1	none (no result: TPT1 inh)
Cc1cccc(-c2c3c(=O)n(C)c(=O)n(C)c3c3nnc4ccccc4n23)c1	HNF4A DNA FP 50 (not shown: Rpn11 inh, TPT1 inh) | HNF4a DNA conf 32
COc1ccccc1CNC(=O)COC(=O)c1cc(-c2ccco2)nc2ccccc12	CSN deneddyl inh 49 | MMP-2 counter inactive | Thrombin cntr inactive
O=C(Nc1cccc(-c2nc3ccccc3[nH]2)c1)c1cccc(NC(=O)c2ccco2)c1	CSN deneddyl inh 57 (not shown: Neddyl block) | CSN5 deneddyl inactive | MMP-2 counter inactive | Thrombin cntr inactive
CCCCCn1c(NC(=O)c2ccco2)c(S(=O)(=O)c2ccc(C)cc2)c2nc3ccccc3nc21	none (not shown: Neddyl block)
C/C(=N/Nc1ccc([N+](=O)[O-])cc1)c1c[nH]c2ccccc12	CSN deneddyl inh 43, HNF4A DNA FP 70 (not shown: Rpn11 inh, TPT1 inh) | CSN5 deneddyl 69 | MMP-2 counter inactive | Thrombin cntr 22
Cc1cc(/C=C2\SC(=S)N(Cc3ccco3)C2=O)c(C)n1-c1cccnc1	CSN deneddyl inh 79 (not shown: Rpn11 inh, TPT1 inh) | MMP-2 counter inactive | Thrombin cntr inactive
Cc1c(C)c2ccc(OCC(=O)Nc3cccnc3)c(C)c2oc1=O	none
COc1ccc(N2CCN(C(=O)COC(=O)CCc3ccccc3)CC2)cc1	none (no result: TPT1 inh)
CC1(C)CC(NC(=O)c2ccc(F)cc2)CC(C)(C)N1	none (no result: TPT1 inh)
O=C(N/N=C/c1coc2ccccc2c1=O)c1cc(Br)ccc1O	HNF4A DNA FP 46 (not shown: Neddyl block) | HNF4a DNA conf 35
CCC(=O)Nc1ccc(C(=O)COC(=O)c2nc3nccc(C)n3n2)cc1	CSN deneddyl inh 44 (no result: TPT1 inh) | MMP-2 counter inactive | Thrombin cntr inactive
N#Cc1c(SCC(=O)Nc2nc3ccccc3s2)sc2c(O)cc(=O)[nH]c12	CSN deneddyl inh 40 (no result: TPT1 inh) | CSN5 deneddyl 77 | MMP-2 counter inactive | Thrombin cntr inactive
CCCC1=[N+](CC(C)=O)CCn2c(C)ccc21	none
CC(O)CN(CC(C)O)c1ccc2c(c1)Cc1cc([N+](=O)[O-])ccc1-2 (stereo not drawn)	CSN deneddyl inh 58 (not shown: Rpn11 inh, TPT1 inh) | CSN5 deneddyl inactive | MMP-2 counter inactive | Thrombin cntr 82
CN(C)c1ccc(/C=C2/C[N+](C)(C)C/C(=C/c3ccc(N(C)C)cc3)C2=O)cc1	CSN deneddyl inh 94 (not shown: Rpn11 inh, TPT1 inh) | CSN5 deneddyl inactive | MMP-2 counter -41 | Thrombin cntr 114
CCN1/C(=N\N)c2cccc3cccc1c23	CSN deneddyl inh 51, HNF4A DNA FP 57 (not shown: Rpn11 inh) | HNF4a DNA conf 72
O=[N+]([O-])c1ccc(N2N=C(c3ccccc3)CC2c2ccccc2O)cc1 (stereo not drawn)	CSN deneddyl inh 56, HNF4A DNA FP 86 (not shown: Rpn11 inh, TPT1 inh) | CSN5 deneddyl 51 | MMP-2 counter inactive | Thrombin cntr 59
